Only some compounds are listed: those with a hit (about 4.9% of all), similar ones and a draw of the others.
STAT3 inh: IL-6 driven STAT3 reporter inhibitors, primary screen, U3A cells, luciferase, luminescence, MLSCN library; inhibition, % at 5.5 µM; AID 862, 2007; IL-6 STAT3-luciferase reporter; host cell line lacks STAT1; hit rate 0.89% among 190,000;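 active = inhibition above the mean inhibition across all screened compounds plus 3 SD, cut at about 44% in these data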
STAT3 act: IL-6 driven STAT3 reporter potentiators, primary screen, U3A cells, luciferase, luminescence, MLSCN library. IL-6 STAT3-luciferase reporter; 100% = signal with IL-6 EC80 alone. activation (% of control), % at 5.6 µM. hit rate 0.91% among 190,000. AID 871, 2007;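 active = activation above the screen-wide mean of compound activation plus 3 SD, cut at about 130% in these data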
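Detection: reporter luminescence signal / Assay system: STAT1-lacking human U3A cells, STAT3 luciferase reporter / Incubation: compound pre-incubation 1 h before IL-6, then 6 h stimulation at 37 °C / Control set: IL-6-only high control / Read-out: % activation relative to IL-6 control / Probe or stimulus: Interleukin-6, 33 ng/mL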
NF-kB expr up: activators of NF-kB expression in neurons, primary screen, cell-based, HTS; human neuronal cells, NF-kB reporter expression; stronger effect = higher value; fold change at 12.5 µM; hit rate 1.6% among 190,000; AID 1239, 2008; in the data active = fold change above about 3.3
STAT1 blocker: STAT1 signaling inhibitors, primary screen, cell-based, HTS, luciferase reporter; inhibition, % at 5.5 µM; NIH 3T3 STAT1-luciferase reporter, IFN-gamma, luminescence; hit rate 0.35% among 200,000;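 active = inhibition above a set limit, the mean inhibition across all tested compounds plus 3 SD, cut at about 34% in these data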
STAT1 activator: STAT1 signaling activators, primary screen, cell-based, HTS, luciferase reporter; NIH 3T3 STAT1-luciferase reporter, IFN-gamma, luminescence; 100% = IFN-gamma alone, no compound; activation (% of control), % at 5.5 µM; hit rate 2.6% among 200,000; AID 932, 2007;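 active = activation above the screen-wide mean activation plus 3 SD, cut at about 130% in these data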
APP 5'UTR act: activators of APP 5'UTR luciferase reporter, primary screen, SH-SY5Y cells; activation, % at 2 µM; hit rate 1% among 190,000; AID 1276, 2008; SH-SY5Y APP 5'UTR luciferase reporter, luminescence; zero percent = DMSO vehicle wells;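 active = activation above a set limit, based on mean plus 3 SD of controls, cut at about 140% in these data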
Numbers stand for hits.

How did COc1cc(/C=C/C(=O)c2ccc(O)cc2)ccc1OCC#N do in these assays?
STAT3 inh: inactive; STAT3 act: inactive; NF-kB expr up: 3.72; STAT1 blocker: inactive; STAT1 activator: inactive; APP 5'UTR act: inactive

Results for O=c1cc(-c2ccccc2)nc2nc(-c3ccccc3)[nH]n12 ?
STAT3 inh: inactive; STAT3 act: 159; NF-kB expr up: inactive; STAT1 blocker: inactive; STAT1 activator: 156; APP 5'UTR act: inactive

Results for CC(=O)Nc1nc2ccc(C(=O)NC3CCCCC3)cc2s1 ?
STAT3 inh: inactive; STAT3 act: inactive; NF-kB expr up: inactive; STAT1 blocker: inactive; STAT1 activator: inactive; APP 5'UTR act: inactive

Results for COc1ccc(Nc2nc(-c3cc4cccc(OC)c4oc3=O)cs2)cc1 ?
STAT3 inh: inactive; STAT3 act: inactive; NF-kB expr up: inactive; STAT1 blocker: inactive; STAT1 activator: inactive; APP 5'UTR act: inactive

How did COc1ccccc1OCCn1c(=O)n(C)c2ccccc21 do in these assays?
STAT3 inh: inactive; STAT3 act: inactive; NF-kB expr up: inactive; STAT1 blocker: inactive; STAT1 activator: inactive; APP 5'UTR act: inactive

How did CCOC1(C)OCC(=O)[C@]2(CCC3C4CCC5=CC(=O)C=CC5(C)C4C(=O)CC32C)O1 (stereo partly drawn) do in these assays?
STAT3 inh: inactive; STAT3 act: inactive; NF-kB expr up: inactive; STAT1 blocker: inactive; STAT1 activator: inactive; APP 5'UTR act: inactive

How did CSc1ccc(-c2cc(=O)c3ccccc3o2)cc1 do in these assays?
STAT3 inh: inactive; STAT3 act: 141; NF-kB expr up: inactive; STAT1 blocker: inactive; STAT1 activator: 134; APP 5'UTR act: 142

Results for CC(=O)Nc1ccc2oc(C)nc2c1 ?
STAT3 inh: inactive; STAT3 act: inactive; NF-kB expr up: inactive; STAT1 blocker: inactive; STAT1 activator: inactive; APP 5'UTR act: inactive

What do the screens show for `Cc1ccc(-n2cc(C(=O)c3ccc(F)cc3)nn2)cc1Cl`?
STAT3 inh: inactive; STAT3 act: inactive; NF-kB expr up: inactive; STAT1 blocker: inactive; STAT1 activator: 139; APP 5'UTR act: inactive

How did COc1ccc(-n2cnc3sc(-c4ccccc4)cc3c2=O)cc1 do in these assays?
STAT3 inh: inactive; STAT3 act: inactive; NF-kB expr up: 3.48; STAT1 blocker: inactive; STAT1 activator: 149.4; APP 5'UTR act: inactive

How did O=C(N/N=C/c1ccccn1)c1ccc(Br)cc1 do in these assays?
STAT3 inh: inactive; STAT3 act: inactive; NF-kB expr up: inactive; STAT1 blocker: inactive; STAT1 activator: 134; APP 5'UTR act: inactive

What do the screens show for `NNC(=O)CCc1ccc(S(=O)(=O)N2CCOCC2)cc1`?
STAT3 inh: inactive; STAT3 act: inactive; NF-kB expr up: inactive; STAT1 blocker: inactive; STAT1 activator: inactive; APP 5'UTR act: inactive

What do the screens show for `CCc1nc2cc3sc(CC)nc3cc2s1`?
STAT3 inh: inactive; STAT3 act: inactive; NF-kB expr up: inactive; STAT1 blocker: inactive; STAT1 activator: 148; APP 5'UTR act: inactive

What do the screens show for `C=C(C)CN(CC)C(=O)CSc1nc(O)cc(=O)n1C1CCCC1`?
STAT3 inh: inactive; STAT3 act: inactive; NF-kB expr up: inactive; STAT1 blocker: inactive; STAT1 activator: inactive; APP 5'UTR act: inactive

What do the screens show for `CC(C)CC(N=Cc1c(O)c2ccccc2oc1=O)C(=O)O` (stereo not drawn)?
STAT3 inh: inactive; STAT3 act: inactive; NF-kB expr up: inactive; STAT1 blocker: inactive; STAT1 activator: inactive; APP 5'UTR act: inactive

How did O=C(N/N=C/c1ccccn1)c1cc([N+](=O)[O-])cc([N+](=O)[O-])c1 do in these assays?
STAT3 inh: inactive; STAT3 act: inactive; NF-kB expr up: inactive; STAT1 blocker: inactive; STAT1 activator: 129; APP 5'UTR act: inactive

Results for O=C(CCc1c[nH]c2ccccc12)NCC(=O)Nc1ccc(F)c(F)c1F ?
STAT3 inh: inactive; STAT3 act: inactive; NF-kB expr up: inactive; STAT1 blocker: inactive; STAT1 activator: inactive; APP 5'UTR act: inactive

How did Cc1ccc(C(=O)CSc2nsc(C)c2C#N)cc1 do in these assays?
STAT3 inh: inactive; STAT3 act: inactive; NF-kB expr up: 6.04; STAT1 blocker: inactive; STAT1 activator: inactive; APP 5'UTR act: 156.3

Results for CN(C)/C=C1\SC(=S)N(N2C(=O)C3C4C=CC(C4)C3C2=O)C1=O (stereo not drawn) ?
STAT3 inh: inactive; STAT3 act: inactive; NF-kB expr up: inactive; STAT1 blocker: inactive; STAT1 activator: inactive; APP 5'UTR act: inactive
